Measurements published in the EternaBench riboswitch data.

Test system: MS2 coat protein
Experiment: apparent Kd, MS2 coat protein; higher = weaker binding; RNA-MaP array; FMN 200 µM where present
How it was run: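 Two titrations, one without ligand and one with constant ligand, were run with SNAP-549-labelled MS2 coat protein from 0.7 or 1.5 nM, doubling to 3 µM. The targets were designs transcribed by stalled E. coli RNA polymerase on Illumina sequencing-chip clusters, in 100 mM Tris-HCl pH 7.5, 80 mM KCl, 4 mM MgCl2, BSA, DTT, yeast tRNA and Tween-20. The apparent Kd is the median of filtered per-cluster binding-curve fits, with green signal normalised to red-channel RNA signal and control-cluster median Fmax.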

[1] = designed as: OFF switch for flavin mononucleotide, no ligand
[2] = ligand present: flavin mononucleotide, designed as: OFF switch for flavin mononucleotide
[3] = designed as: ON switch for flavin mononucleotide, no ligand
[4] = ligand present: flavin mononucleotide, designed as: ON switch for flavin mononucleotide

Row | Sequence | apparent Kd [1] | apparent Kd [2] | apparent Kd [3] | apparent Kd [4]
1 | GGAAAACAUGAGGAUCACCCAUGUGAGGAUAUCGAUGUCCAGGGCCGGGUGCGGGACUCGAGAAGGCACUUGGA | 64.5 nM | 41.6 nM | – | –
2 | AGGGUAGUAGGAUAUACAUGAGGAUCACCCAUGUUUCCAUUGCGUGACUGGUCCUAGUGUAGAAGGGCUAGCAC | 18.6 nM | 17.6 nM | – | –
3 | AAACACGGACAUGAGGAUCACCCAUGUGGCGAAAGCCUAGGGAGAAGGCAGUAUGCAAAGCAUUCUGAGGAUAUUCAUACCGUG | – | – | 160 nM | 13.4 nM
4 | GUAGCUAUCGGAGGAUAUUCAUAGCGGAAACGGACAUGAGGAUCACCCAUGUGGCUAAAGCCUUGGGAGAAGGCCGAUAGCUAC | – | – | 25.8 nM | 6.64 nM
5 | AAGCGAGGGACAGGAUAUGCGGCGAAACUCGCCGCAGAAGGGUCGACAUGAGGAUCACCCAUGUCCUUACGCUCCAAGUAGUGG | – | – | 101 nM | 250 nM
6 | CAGGUAGCUACAGGAUAUACACAGCUCAGUAAACUGAGCAAAACAACUACAUGAGGAUCACCCAUGUAGAAGGGUAGCUGCCUG | 17 nM | 17.1 nM | – | –
7 | GUAGAACAUGAGGAUCACCCAUGUGAAGACGCAUGAGGAUAUGUCCGUACCUAGCAUACGAUAGAAGGCAUGGUAC | – | – | 69.2 nM | 88.2 nM
8 | AUAUCCAAUCAAGGAUAUGUAUUAAAGAUUUGAAAACAUGAGGAUCACCCAUGUAUAUGGUGGGAACAGAAGGUGAAUAAGUAA | 140 nM | 164 nM | – | –
9 | GGGUUGGGAGGAUAUCCAAUAUAUGACAUGAGGAUCACCCAUGUUUCCACUCGUACCUCCGGAGAAGGCCCAUCCC | 22.9 nM | 21.1 nM | – | –
10 | CGCUAAGAUGGGUCUAAUGGACCAUAGGAUAUGCUUGUACAUGAGGAUCACCCAUGUAAUAUUGUGCAGAAGGGUGGAUUUGCG | – | – | 26.4 nM | 19.6 nM
11 | UGGGUGGUAUGAGGAUAUGCGCGCGAAACGCGCGCAGAAGGCAUGUCAAUAGACAUGAGGAUCACCCAUGUACUAUCCAUCCAA | – | – | 91.3 nM | 9.19 nM
12 | GCGUUGUACGAGAAGGCCAAUACAUGAGGAUCACCCAUGUUAAGUUGUUUUGGAGGAUAUCGAUCACUUACAAUAAUGCAACGC | 7.23 nM | 6.31 nM | – | –
13 | ACAGAGCCUGACAUGAGGAUCACCCAUGUUAGAUUGUUAUGUCAGGAUAUUGUCUAGCAACUAGACAAGAAGGGACGCUCUGUG | – | – | 71.2 nM | 8.88 nM
14 | GAGAUGUGAGGAUAUCUAGACCGCGGAAGAGCUGCGGUCCGAGAGAAGGCACAUGAGGAUCACCCAUGUGAUGA | 46.2 nM | 145 nM | – | –
15 | AGUGCGUAUGUGAGGAUAUGCUGGUCCUUGGAUCAGCAGAAGGCACAUGAGGAUCACCCAUGUGGUGUCGUACA | 342 nM | 24.9 nM | – | –
16 | UUUAUGGGACAGAAGGGCAAUUUCUUUAAUUAUUAUUUAAAACAUCAUUGCAGGAUAUGUAUAACAUGAGGAUCACCCAUGUAC | – | – | 36.2 nM | 12.2 nM
17 | AACAAGUGAGGAUAUGAUAAUACAACAAACAAACAUCUACAUCAGAAGGCACAUGAGGAUCACCCAUGUUAAUC | 22 nM | 27.2 nM | – | –
18 | GCCUGUGAAGGAUAUACAUGAGGAUCACCCAUGUGGCGGAUAUACCCGCCGAGACCGUGUAGAAGGUCAUAGUA | 44 nM | 40.8 nM | – | –
19 | GAAAAGUGAGGAUAUGGUAAUGUAAGUAUGUAGUAUGUAAUCCAGAAGGCACAUGAGGAUCACCCAUGUAAAAG | 23 nM | 25.2 nM | – | –
20 | GCUAGGAGUGUGAGGAUAUGCUGAACCUUGGUUCAGCAGAAGGCACAUGAGGAUCACCCAUGUGAAGACCUAGC | 25.7 nM | 149 nM | – | –
21 | GCAUGACAAAGUCAUGCAUUACGAACAUGAGGAUCACCCAUGUAGGAUAUGCUACUCAAAGAGUAGCAGAAGGACAUGUGUCUU | 32.7 nM | 158 nM | – | –
22 | AAGACAUGAGGAUCACCCAUGUAAAGACCGGUCGAUCAAUGUGAGGAUAUUCCAUAAUUGAUAGGGAAGAAGGCACUGGGUUGA | – | – | 177 nM | 130 nM
23 | UGUUAUUAGACAGGAUAUUGAAUGUUAAGUAUUAACAUGAGGAUCACCCAUGUAUUUGAUUGGUACAAGAAGGGUCAUGUUUGU | – | – | 323 nM | 659 nM
24 | AGGGUAGACGUAGGAUAUACGGAAUGAAUGAAAGUAGAAGGAUGACAUGAGGAUCACCCAUGUGAAAUGAAAUGAUGAAGGGUG | 579 nM | 510 nM | – | –
25 | ACAUGAGGAUCACCCAUGUUUUUCGGGUACUCUUUUUACAGCAAGGAUAUGCAUGUUUUUUUUACGCAGAAGGUGCUUUACGUC | 102 nM | 165 nM | – | –
26 | GUCCUUAGCGAGGAUAUCGGGCGGGUUUUUGUUUGAGAAGGCGUGACAUGAGGAUCACCCAUGUGGCGCGUGGG | 39.2 nM | 69.7 nM | – | –
27 | GCCAGUUAUGUAGGAUAUGCGCGGCGAGCCUGUGCAGAAGGACAUGAGGAUCACCCAUGUGUUGCGGUCUGAGUACUGAUCGCC | 32.9 nM | 208 nM | – | –
28 | CUCCGGCGUGUAGGAUAUGGAUCCGAUUAGGAUCCAGAAGGACAUGAGGAUCACCCAUGUACAUGUAAACAGUCAUCACCGGAA | 7.61 nM | 18.8 nM | – | –

Row | Sequence | apparent Kd [1] | apparent Kd [2] | apparent Kd [3] | apparent Kd [4]
29 | GUUAAGUGAGGAUAUGGUGAGUAGUGCCUGAGCGCUGCUCACCAGAAGGCACAUGAGGAUCACCCAUGUAUAAC | 23 nM | 36 nM | – | –
30 | AACGAGCAGUAGAAGGGAUGUCUACGGACAUGAGGAUCACCCAUGUUGUGACUCCGAAAGGAGCGUCAGGAUAUACUGCUCAAA | – | – | 8.13 nM | 6.15 nM
31 | AUAUUUAAUAUAGGAUAUAGGAAGAAUGAUGAACUAGAAGGAUAACAUACAUGAGGAUCACCCAUGUCCCAUGUGAUCACCCAU | 321 nM | 338 nM | – | –
32 | AGUCAGAGCAGAGGAUAUAUACAUGAGGAUCACCCAUGUGACUGACUAUGCUAGAAAUAGUAUGUAUAGAAGGCUGCUCUGACA | 188 nM | 466 nM | – | –
33 | GGACGUUACAUCUACAUGAGGAUCACCCAUGUCUCUUGAGAUGAGGAUAUGUAUACGAAUCGUUUAUAGAAGGCAUGUACGUCC | – | – | 39.8 nM | 46.4 nM
34 | AAGCAUUGGCUUCUCAUCUACAUGAGGAUCACCCAUGUCGGGAGAAGGAGGCGUUGACGAAUAGCCUAGGAUAUCCUAACGUGC | 6.84 nM | 6.99 nM | – | –
35 | UUAUUACAUGAGGAUCACCCAUGUGAGGAUAUCGAUGUAACUAGCAGCGUGCGGGACUCGAGAAGGCACUUGGA | 61.1 nM | 144 nM | – | –
36 | UUACUACAUGAGGAUCACCCAUGUCAGGAUAUUGUCUAUACUUUGGAAUAUGUGUCGAUAAGAAGGGACUGUAU | 19.9 nM | 26.2 nM | – | –
37 | AGUCAUACAGGAUAUACAUGAGGAUCACCCAUGUAUAUCCUACAUGGGUGAUCCUCAUGUAGAAGGGUAUGACA | 13.5 nM | 11.6 nM | – | –
38 | ACUUAAAUACCCAAAAGUCGGGCGGAGGAUAUGGAGCUUCCACCACAUGAGGAUCACCCAUGUCUUCAGAAGGCCGCCCUUGGG | – | – | 89.6 nM | 8.79 nM
39 | UAAAAGUAGGUAGGAUAUCAUCACGGAAGAUCCUGGAUACUUAGUACAUGAGGAUCACCCAUGUAUGAGAAGGACCAGUGUUUG | 12.5 nM | 14.8 nM | – | –
40 | UGGUACAUGGGAGGAUAUCCUCAAACAUGAGGAUCACCCAUGUAAAAUUAUAAGCCGAAAGGCAUGGAGAAGGCCCAUGUACCU | – | – | 119 nM | 17 nM
41 | CACGUCCUCACAGGAUAUGCUGGACUUUGUCCAGCAGAAGGGUGAAAACAUGAGGAUCACCCAUGUAGGACGUGUAUAUUUAAU | – | – | 1020 nM | 125 nM
42 | UAAUAUUUAUGAUAUUAUUACAUUAGAAGGCAAGACAUGUGGAUACAUGAGGAUCACCCAUGUAUUGAGGAUAUAGACAUAUAU | 15.4 nM | 19.2 nM | – | –
43 | UAUUAUCACGAAGGAUAUGCUGACAUGAGGAUCACCCAUGUAUGUAUAUUGAUCCAGCGUAUUUAGCAGAAGGUCGUGAGUAAA | 45.9 nM | 43 nM | – | –
44 | GUUAUGCAGCAGGAUAUCCAUCCGCGGUAUGGUGGAGAAGGGCUGACAUGAGGAUCACCCAUGUGCGUCCUAGG | 39.9 nM | 104 nM | – | –
45 | UAUCUGUCGGUCAGGAUAUCGUUUGCCACUGUAGCCGAGAAGGGACAUGAGGAUCACCCAUGUGAUUCACGGCA | 23.1 nM | 27.1 nM | – | –
46 | AGGGUAUGAACAUGAGGAUCACCCAUGUACUAGGAAACGAAUGAGGAUAUCGAUAGCAAAGCUAUCGAGAAGGCAUGGGACCCU | – | – | 322 nM | 59.2 nM
47 | UCAUUUCAGUAAGGAUAUUAAAACAUGACGAUACAUGAGGAUCACCCAUGUUAAGAAGGUACUAAUACAUAUAAUGCAAUGUUC | 16 nM | 15 nM | – | –
48 | GCACGGCAUGUAGGAUAUCGAGCGCCGGGCGCUCGAGAAGGACAUGAGGAUCACCCAUGUAUUCUCAGUGAGAGAGUGCUGUGC | 36.1 nM | 55.9 nM | – | –
49 | AGGUGUCCUGAGAAAUUUCUCGACAUGAGGAUCACCCAUGUAGAGGAUAUCGACGCUGUGCGGUUCGAGAAGGCUACACGAAUU | 12.7 nM | 94.3 nM | – | –
50 | AAAUUAAGAAGAGGAUAUUGACAUGAGGAUCACCCAUGUAUUUGGGAAUGUUUACUGAAUUCUUACAAGAAGGUUUACGAACUU | 157 nM | 99.7 nM | – | –
51 | AUAGUUAGUAUAGAUGAGGGCAGCAGAAGGCAAUAUGCUUGUGCCGACAUGAGGAUCACCCAUGUUGAGGAUAUGCGUCCUUCG | 6 nM | 16.9 nM | – | –
52 | UGGUACUAGGGAGGAUAUGGGAAGAUACAUGAGGAUCACCCAUGUUUAAGAAUGUCGAGAGGCAACUAGAAGGCCCUAGUACCU | – | – | 504 nM | 19.4 nM
53 | ACAUGAGGAUCACCCAUGUGAAAAGAAUGGCUGACACAGAGAUAGGAUAUAUGUGCAUAUCAAACAUAGAAGGGUCAUGACUGG | 30.3 nM | 30.2 nM | – | –
54 | ACAAUAGUAUCUCAUGUAUUACAUGAGGAUCACCCAUGUAACUAGGAUAUGUAUUAGAAUUUACAACAGAAGGAGUUAUUAUGU | 9.03 nM | 17.7 nM | – | –
55 | CCGGAAACGGGUAGCCUGACAUGAGGAUCACCCAUGUGAACCGAGGAUAUGGAUCCUAAUUGGAUCCAGAAGGUGGCAGGCUAC | – | – | 681 nM | 245 nM
